Experimental data reported in ChEMBL document CHEMBL1629532, “Design, synthesis, and structure-activity relationships of 3-ethynyl-1H-indazoles as inhibitors of the phosphatidylinositol 3-kinase signaling pathway” (J Med Chem, 2010).
Calls of active or inactive are those of the source. The rule behind the calls is not given here.

What was measured:
[1] = biological target: Phosphatidylinositol 4,5-bisphosphate 3-kinase catalytic subunit alpha isoform (Homo sapiens, UniProt P42336); experiment: Inhibition of PI3Kalpha by LanthaScreen Eu kinase binding assay
Summary of the method: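 Eu kinase binding TR-FRET assay (tracer displacement). PIK3CA/PIK3R1 at 5 nM with kinase tracer 20 nM and Eu-anti-His antibody 2 nM, all final. Buffer 25 mM Tris-HCl, 5 mM MgCl2, 0.02% CHAPS.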

[2] = biological target: RAC-alpha serine/threonine-protein kinase (Homo sapiens) (UniProt P31749); experiment: Inhibition of AKT1 by biochemical assay
[3] = biological target: T1, Serine/threonine-protein kinase mTOR (Homo sapiens, UniProt P42345); experiment: Inhibition of mTORC1 expressed in HEK293 cells assessed as PRAS40 Ser183 phosphorylation level by LanthaScreen cellular assay; format: cell-based
Summary of the method: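 HEK293E cells stably expressing GFP-substrate fusions (AKT for pThr308; PRAS40 for pSer183), 20,000 per well, serum-starved overnight in low-glucose DMEM + 0.1% BSA. Lysed with 2 nM Tb-labeled phosphospecific antibody; TR-FRET read after 2 h at room temperature. IC50 by curve fitting.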

[4] = biological target: T2, 3-phosphoinositide-dependent protein kinase 1 (Homo sapiens, UniProt O15530); experiment: Inhibition of PDK1 by Z'-LYTE kinase activity assay
T2 sequence (O15530 whole entry): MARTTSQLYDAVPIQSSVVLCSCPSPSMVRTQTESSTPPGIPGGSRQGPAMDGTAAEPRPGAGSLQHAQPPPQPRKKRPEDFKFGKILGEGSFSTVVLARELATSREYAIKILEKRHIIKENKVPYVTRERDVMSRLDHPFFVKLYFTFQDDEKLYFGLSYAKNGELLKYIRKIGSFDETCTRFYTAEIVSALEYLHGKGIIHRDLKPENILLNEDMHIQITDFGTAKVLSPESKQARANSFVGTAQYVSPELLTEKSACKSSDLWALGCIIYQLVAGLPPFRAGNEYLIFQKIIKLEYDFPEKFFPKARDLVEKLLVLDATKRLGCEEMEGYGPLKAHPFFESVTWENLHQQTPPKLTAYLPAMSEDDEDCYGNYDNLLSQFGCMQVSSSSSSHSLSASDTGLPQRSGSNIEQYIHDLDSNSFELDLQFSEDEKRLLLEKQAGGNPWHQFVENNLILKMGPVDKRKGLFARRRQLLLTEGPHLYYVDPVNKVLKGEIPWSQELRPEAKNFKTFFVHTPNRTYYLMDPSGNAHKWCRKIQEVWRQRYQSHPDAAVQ

[5] = biological target: T1, Serine/threonine-protein kinase mTOR; experiment: Inhibition of mTOR by LanthaScreen Eu kinase binding assay
Summary of the method: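 Eu kinase binding TR-FRET displacement with FRAP1 (mTOR) at 5 nM, kinase tracer 20 nM and Eu-anti-GST antibody 2 nM, all final. Buffer 25 mM Tris-HCl, 5 mM MgCl2, 0.02% CHAPS.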

[6] = tested on: MDA-MB-231; experiment: Growth inhibition of human MDA-MB-231 cells after 72 hrs by ATPlite assay; format: functional; conditions: MDA-MB-231, 72 h
Summary of the method: (§1)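 Cells seeded at about 3000 per well, grown 24 h, then given fresh medium and test compound in triplicate at 0.5 to 100µM in DMSO (0.5% final). Exposure 72 h at 37 °C, 5% CO₂. Viability measured by ATPlite luminescence and normalized to DMSO-treated controls. GI50 obtained by curve fitting. HeLa cultured in DMEM/10% FBS; MCF7, MDA-MB-231 and PC3 cultured in RPMI+GlutaMAX/10% FBS.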

[7] = tested on: PC-3; experiment: Growth inhibition of human PC3 cells after 72 hrs by ATPlite assay; format: functional; conditions: PC-3, 72 h; summary of the method: as §1
[8] = tested on: MCF7; experiment: Growth inhibition of human MCF7 cells after 72 hrs by ATPlite assay; format: functional; conditions: MCF7, 72 h; summary of the method: as §1
[9] = tested on: HeLa; experiment: Growth inhibition of human HeLa cells after 72 hrs by ATPlite assay; format: functional; summary of the method: as §1
[10] = biological target: Phosphatidylinositol 4,5-bisphosphate 3-kinase catalytic subunit gamma isoform (Homo sapiens, UniProt P48736); experiment: Inhibition of PI3Kgamma
[11] = biological target: T3, Phosphatidylinositol 4,5-bisphosphate 3-kinase catalytic subunit delta isoform (Homo sapiens, UniProt O00329); experiment: Inhibition of PI3Kdelta; conditions: read-out: IC50
T3 sequence (O00329 whole entry): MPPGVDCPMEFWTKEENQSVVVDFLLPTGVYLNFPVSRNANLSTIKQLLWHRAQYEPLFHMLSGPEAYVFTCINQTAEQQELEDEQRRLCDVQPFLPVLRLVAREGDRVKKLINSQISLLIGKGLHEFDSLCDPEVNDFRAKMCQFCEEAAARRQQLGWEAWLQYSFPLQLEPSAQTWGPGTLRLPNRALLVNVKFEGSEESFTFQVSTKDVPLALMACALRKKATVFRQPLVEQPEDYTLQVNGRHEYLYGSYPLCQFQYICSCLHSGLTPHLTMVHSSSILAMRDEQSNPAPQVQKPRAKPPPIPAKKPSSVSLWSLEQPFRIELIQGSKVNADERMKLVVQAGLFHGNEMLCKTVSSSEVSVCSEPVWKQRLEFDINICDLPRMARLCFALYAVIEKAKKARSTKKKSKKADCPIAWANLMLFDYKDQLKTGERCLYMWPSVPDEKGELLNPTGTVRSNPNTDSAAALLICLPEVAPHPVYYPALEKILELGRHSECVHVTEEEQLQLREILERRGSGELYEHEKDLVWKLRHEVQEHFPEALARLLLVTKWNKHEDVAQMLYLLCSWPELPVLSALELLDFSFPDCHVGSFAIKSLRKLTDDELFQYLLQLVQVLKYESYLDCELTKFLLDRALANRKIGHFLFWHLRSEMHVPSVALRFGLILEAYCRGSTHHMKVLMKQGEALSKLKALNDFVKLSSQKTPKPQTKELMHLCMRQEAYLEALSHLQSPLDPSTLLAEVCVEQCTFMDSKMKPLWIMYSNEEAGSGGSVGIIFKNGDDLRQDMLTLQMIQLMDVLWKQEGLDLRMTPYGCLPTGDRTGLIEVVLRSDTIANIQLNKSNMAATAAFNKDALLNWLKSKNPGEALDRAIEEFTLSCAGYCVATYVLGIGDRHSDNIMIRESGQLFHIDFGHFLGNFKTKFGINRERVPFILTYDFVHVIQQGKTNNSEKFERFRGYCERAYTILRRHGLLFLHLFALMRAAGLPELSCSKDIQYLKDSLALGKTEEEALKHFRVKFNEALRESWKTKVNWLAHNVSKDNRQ

[12] = tested on: Liver microsomes; experiment: Metabolic stability in rat liver microsomes; format: ADME, Microsome
Summary of the method: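 Rat liver microsomes (1 mg/ml protein) with 4µM compound in 50mM phosphate pH 7.2. Pre-incubated 5 min at 37.5 °C, then started with 2mM NADPH and run 1 h. Samples taken every 15 min, quenched in methanol with internal standard, analyzed by LC-MS. Duplicate runs alongside two control compounds of known half-life. Half-life reported.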

[13] = tested on: Plasma; experiment: Metabolic stability in rat plasma assessed as compound remaining at 1 uM after 60 mins by Lc/Ms method; format: ADME, cell-free; conditions: 1 h
Summary of the method: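 Compound at 1 µM (2.5% DMSO final) in fresh rat plasma at 37 °C. Stopped at 0, 30 and 60 min with two volumes methanol plus internal standard, then LC-MS. Percent parent remaining relative to 0 min, from peak area ratios to internal standard. Duplicate runs, with a plasma-labile positive control.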

RAC-alpha serine/threonine-protein kinase (Homo sapiens), sequence (P31749 whole entry): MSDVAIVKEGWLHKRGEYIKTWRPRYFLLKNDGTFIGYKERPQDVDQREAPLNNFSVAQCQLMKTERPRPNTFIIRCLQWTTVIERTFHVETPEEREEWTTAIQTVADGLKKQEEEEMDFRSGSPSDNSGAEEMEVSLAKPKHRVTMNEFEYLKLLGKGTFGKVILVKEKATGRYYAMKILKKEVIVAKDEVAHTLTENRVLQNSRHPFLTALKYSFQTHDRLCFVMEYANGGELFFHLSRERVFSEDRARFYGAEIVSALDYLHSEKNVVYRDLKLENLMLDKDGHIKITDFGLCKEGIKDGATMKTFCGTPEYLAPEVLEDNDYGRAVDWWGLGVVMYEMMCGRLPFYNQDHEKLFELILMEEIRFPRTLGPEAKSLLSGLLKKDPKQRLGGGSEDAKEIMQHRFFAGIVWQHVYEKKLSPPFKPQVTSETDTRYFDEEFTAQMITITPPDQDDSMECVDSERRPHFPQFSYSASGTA
Phosphatidylinositol 4,5-bisphosphate 3-kinase catalytic subunit alpha isoform, sequence (P42336 whole entry, canonical isoform): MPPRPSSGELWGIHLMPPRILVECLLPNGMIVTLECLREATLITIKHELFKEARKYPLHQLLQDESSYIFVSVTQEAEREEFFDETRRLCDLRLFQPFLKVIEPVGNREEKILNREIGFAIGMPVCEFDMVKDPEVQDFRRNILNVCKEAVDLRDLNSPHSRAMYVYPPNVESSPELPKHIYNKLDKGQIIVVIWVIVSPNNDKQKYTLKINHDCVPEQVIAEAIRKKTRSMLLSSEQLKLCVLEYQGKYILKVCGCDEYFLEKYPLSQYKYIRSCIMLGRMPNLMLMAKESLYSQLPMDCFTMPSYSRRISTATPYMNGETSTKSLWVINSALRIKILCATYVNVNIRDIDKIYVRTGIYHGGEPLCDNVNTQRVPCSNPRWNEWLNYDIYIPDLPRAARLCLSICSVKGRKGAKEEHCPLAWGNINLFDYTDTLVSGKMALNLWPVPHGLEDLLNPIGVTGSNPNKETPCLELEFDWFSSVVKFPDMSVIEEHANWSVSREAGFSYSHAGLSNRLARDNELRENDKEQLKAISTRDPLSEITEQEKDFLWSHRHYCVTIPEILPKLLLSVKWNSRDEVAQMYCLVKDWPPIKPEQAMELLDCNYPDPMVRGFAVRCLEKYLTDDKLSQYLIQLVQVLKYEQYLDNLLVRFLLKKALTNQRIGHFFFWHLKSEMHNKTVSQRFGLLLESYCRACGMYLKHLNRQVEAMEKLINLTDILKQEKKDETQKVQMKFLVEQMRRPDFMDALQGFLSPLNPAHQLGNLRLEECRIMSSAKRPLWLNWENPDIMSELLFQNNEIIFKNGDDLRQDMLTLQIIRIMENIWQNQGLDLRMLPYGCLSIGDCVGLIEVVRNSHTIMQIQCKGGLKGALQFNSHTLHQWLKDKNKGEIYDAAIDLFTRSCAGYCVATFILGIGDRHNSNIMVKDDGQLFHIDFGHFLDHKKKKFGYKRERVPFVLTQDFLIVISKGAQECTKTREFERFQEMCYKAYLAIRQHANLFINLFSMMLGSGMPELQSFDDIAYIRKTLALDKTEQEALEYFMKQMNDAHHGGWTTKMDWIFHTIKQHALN
Phosphatidylinositol 4,5-bisphosphate 3-kinase catalytic subunit gamma isoform, sequence (P48736 whole entry, canonical isoform): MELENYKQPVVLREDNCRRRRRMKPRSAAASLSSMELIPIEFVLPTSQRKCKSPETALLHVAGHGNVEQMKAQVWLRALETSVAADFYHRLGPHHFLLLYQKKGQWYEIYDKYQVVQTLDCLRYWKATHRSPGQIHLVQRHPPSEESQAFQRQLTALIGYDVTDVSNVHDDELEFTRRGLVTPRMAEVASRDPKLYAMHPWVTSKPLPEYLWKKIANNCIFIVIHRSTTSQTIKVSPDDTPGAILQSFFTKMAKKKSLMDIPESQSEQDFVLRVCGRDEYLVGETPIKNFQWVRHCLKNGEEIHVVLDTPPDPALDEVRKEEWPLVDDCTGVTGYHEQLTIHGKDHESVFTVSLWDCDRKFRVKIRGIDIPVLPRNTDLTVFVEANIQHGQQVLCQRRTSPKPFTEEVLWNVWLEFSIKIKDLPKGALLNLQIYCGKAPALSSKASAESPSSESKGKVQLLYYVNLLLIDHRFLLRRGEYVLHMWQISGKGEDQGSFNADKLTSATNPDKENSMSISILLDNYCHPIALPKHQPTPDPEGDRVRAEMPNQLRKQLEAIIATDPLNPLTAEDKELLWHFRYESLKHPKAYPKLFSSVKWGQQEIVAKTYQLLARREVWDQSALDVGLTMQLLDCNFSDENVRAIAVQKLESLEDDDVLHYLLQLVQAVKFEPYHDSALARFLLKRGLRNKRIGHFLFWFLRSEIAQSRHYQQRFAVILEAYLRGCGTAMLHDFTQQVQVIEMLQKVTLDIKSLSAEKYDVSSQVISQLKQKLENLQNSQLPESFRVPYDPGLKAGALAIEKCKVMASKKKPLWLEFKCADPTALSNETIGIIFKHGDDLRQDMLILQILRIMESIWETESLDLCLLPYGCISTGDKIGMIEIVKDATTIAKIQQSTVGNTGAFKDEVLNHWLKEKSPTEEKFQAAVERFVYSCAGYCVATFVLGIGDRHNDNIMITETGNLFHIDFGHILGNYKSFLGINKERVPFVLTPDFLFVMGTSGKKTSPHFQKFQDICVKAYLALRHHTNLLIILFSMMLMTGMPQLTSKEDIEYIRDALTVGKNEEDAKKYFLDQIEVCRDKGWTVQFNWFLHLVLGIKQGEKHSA

SMILES | IC50 [1] [µM] | inhibition [2] | IC50 [3] [µM] | IC50 [4] [µM] | IC50 [5] [µM] | GI50 [6] [µM] | GI50 [7] [µM] | GI50 [8] [µM] | GI50 [9] [µM] | IC50 [10] [µM] | IC50 [11] [µM] | t1/2 [12] [h] | Stability [13] [%]
C(#Cc1n[nH]c2ncccc12)c1cccnc1 | 9 | inactive | > 10 | > 50 | 5 | – | – | – | – | – | – | – | –
C(#Cc1n[nH]c2ccccc12)c1ccsc1 | > 100 | inactive | > 100 | > 100 | > 100 | – | – | – | – | – | – | – | –
Nc1ccccc1C#Cc1n[nH]c2ccccc12 | > 100 | inactive | > 50 | > 100 | > 100 | – | – | – | – | – | – | – | –
Fc1cc(F)cc(C#Cc2n[nH]c3ccccc23)c1 | > 100 | inactive | > 200 | > 100 | > 100 | – | – | – | – | – | – | – | –
CN(C)CC#Cc1n[nH]c2ccccc12 | > 50 | inactive | > 50 | > 100 | > 100 | – | – | – | – | – | – | – | –
C(#CC1CCCC1)c1n[nH]c2ccccc12 | > 100 | inactive | > 50 | > 100 | > 100 | – | – | – | – | – | – | – | –
C(#Cc1n[nH]c2ccccc12)c1cccnc1 | – | inactive | > 50 | – | > 100 | 10.5 | 6.81 | 3.66 | 5.21 | – | – | – | –
C(#Cc1n[nH]c2ncccc12)c1ccncc1 | 3.05 | inactive | – | > 50 | – | – | – | – | – | – | – | – | –
Nc1cccc(C#Cc2n[nH]c3ccccc23)c1 | – | inactive | – | – | – | 8.29 | 2.84 | 10.4 | 5.21 | > 100 | > 100 | > 1 | 100
C(#Cc1n[nH]c2ccccc12)c1ccccc1 | > 100 | inactive | > 50 | > 50 | > 100 | – | – | – | – | – | – | – | –
FC(F)(F)c1cc(C#Cc2n[nH]c3ccccc23)cc(C(F)(F)F)c1 | > 100 | inactive | > 100 | > 100 | > 100 | – | – | – | – | – | – | – | –
C(#CC1CC1)c1n[nH]c2ccccc12 | > 100 | inactive | > 50 | > 100 | > 100 | – | – | – | – | – | – | – | –
C(#Cc1n[nH]c2ccccc12)c1ccccn1 | > 100 | inactive | > 50 | > 25 | > 100 | – | – | – | – | – | – | – | –
N#Cc1ccc(C#Cc2n[nH]c3ccccc23)cc1 | > 100 | inactive | > 50 | > 100 | > 100 | – | – | – | – | – | – | – | –
Nc1ccc(C#Cc2n[nH]c3ccccc23)cc1 | 1.05 | inactive | 10.8 | 39.2 | 4.97 | 8.28 | 2.51 | 3.23 | – | > 100 | > 100 | – | –
